From PubChem BioAssay
Rows were chosen to be rich in hits. Some 9.5% of all compounds tested hit in one or more screens of this group.
mHtt clearance: compounds clearing mutant huntingtin protein | HeLa Exon1htt(103Q)mCFP, aggregate imaging; zero = plate's median compound well | inhibition, % at 1.5 µM | 47,000 compounds, 0.42% hits | AID 853;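 active = inhibition of aggregate fluorescence above about 70%, also judged a hit by eye on the cell image, limit read from the data, passing the limit was not always enough; inconclusive = no rule stated for this call; inactive = not judged a hit on image review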;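 note: cells exposed to compound for three days before fixation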
HEK293 NFkB inh: inhibitors of the PMA/ionomycin-induced NF-kB reporter in HEK293 cells; HEK-293 NF-kB luciferase reporter, luminescence; inhibition, % at 3 µM; 62,000 compounds, 0.21% hits;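 active = inhibition above the mean of all tested compounds plus 3 SD, cut at about 40% in these data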;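 note: 0% = stimulated DMSO wells and 100% = 10 µM reference inhibitor 5653914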
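System – HEK-293 cells with stable firefly luciferase reporter driven by four HIV NF-kB elements · Doses – one dose, 3 µM · Schedule – 1 h compound pre-incubation, 16 h PMA/ionomycin at 37 °C · Technique – luminescence from luciferase substrate reagent · Measure – percent inhibition normalized per plate to DMSO and reference-inhibitor controls · Replicates – tested once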
M1 agonist: activates the M1 muscarinic receptor; CHO-M1 cells, Fluo-4 calcium fluorescence, agonist mode; hits give high values; B-score at 10 µM; 64,000 compounds, 3% hits;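 active = fluorescence rise, raw or as B-score row- and column-corrected plate score, outside the 99.7% band of its plate's samples, either direction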
Jurkat tox 60K: reduces viability or proliferation of Jurkat cells; Jurkat E6.1 viability, ATP luminescence, 48 h; inhibition, % at 4 µM; 56,000 compounds, 1.2% hits; AID 463;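 active = inhibition above the mean inhibition of all tested compounds plus 3 SD, cut at about 28% in these data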
D1 allo mod: allosterically modulates the human D1 dopamine receptor; P21728; HEK293 D1, CRE-luciferase, dopamine EC30 potentiation; actives deviate in either direction; B-score at 10 µM; 58,000 compounds, 5.9% hits; AID 641;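 active = luminescence count or its row- and column-corrected plate score outside the 99.7% band of the plate's sample wells, on either side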
Target sequence (P21728 whole entry, looked up): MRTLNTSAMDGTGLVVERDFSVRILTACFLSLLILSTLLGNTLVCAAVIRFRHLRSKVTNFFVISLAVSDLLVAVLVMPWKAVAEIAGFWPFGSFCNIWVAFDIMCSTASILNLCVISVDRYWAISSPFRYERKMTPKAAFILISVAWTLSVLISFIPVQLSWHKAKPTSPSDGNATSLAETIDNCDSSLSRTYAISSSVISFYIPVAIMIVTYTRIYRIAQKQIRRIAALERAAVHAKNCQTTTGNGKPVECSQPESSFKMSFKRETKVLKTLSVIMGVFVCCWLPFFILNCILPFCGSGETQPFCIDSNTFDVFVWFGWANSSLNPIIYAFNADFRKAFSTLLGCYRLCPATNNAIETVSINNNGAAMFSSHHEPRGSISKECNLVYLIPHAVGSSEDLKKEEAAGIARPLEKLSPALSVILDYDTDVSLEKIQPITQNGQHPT
M1 antagonist: M1 muscarinic receptor (rat) antagonism; 64,000 compounds, 3.4% hits; P08482; CHO-M1 cells, Fluo-4 calcium, ACh EC80 antagonist mode; hits give low values; B-score at 10 µM;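 active = calcium fluorescence response, raw or row-and-column corrected B-score, differing from the plate sample mean either way at a set confidence level, mostly lower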
M1 agonist conf: confirmation of rat M1 muscarinic receptor agonists. AID 1488. shares compounds with M1 agonist. fluorescence change (max-min) at 10 µM. 1,700 compounds, 19% hits. CHO-M1 cells, Fluo-4 calcium fluorescence, agonist mode; actives lie on both sides;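 active = fluorescence change differs from the solvent-only DMSO control mean at a set confidence level in both duplicate runs; inconclusive = differs from solvent-only control mean in just one of two runs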;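 note: an EC20 dose of acetylcholine follows compound addition during the same imaging run; raw fluorescence intensity difference in instrument units with no normalization to controls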
M4 agonist ctr: counter-screen for M1 agonists: activity at rat M4 receptor; shares compounds with M1 agonist; CHO M4/Gqi5 cells, Fluo-4 calcium fluorescence, agonist mode; actives lie on both sides; fluorescence change (max-min) at 10 µM; 1,700 compounds, 9% hits;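 active = fluorescence change differing from the plate's solvent-only control wells at 99.7% confidence in both duplicates, whether higher or lower; inconclusive = differs from solvent controls in only one of two duplicates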
Starred values were filed as active, the others as inactive; ? = inconclusive; . = not tested or not shown.

SMILES | mHtt clearance | HEK293 NFkB inh | M1 agonist | Jurkat tox 60K | D1 allo mod | M1 antagonist | M1 agonist conf | M4 agonist ctr
Cc1ccc(-c2cc(C(F)F)nc(N3CCC(C)CC3)n2)cc1 | -45.5 | 3.8 | 4.23* | . | 2.6 | 0.705 | 3.35 | -8.72
CCCCOC(=O)CCc1nc2ccccc2[nH]1 | . | . | 3.55* | . | . | 0.338 | -13.6 | -43.7
Cc1ccc(C)c2[nH]c(=O)c(CN(Cc3ccco3)C(=O)Nc3ccccc3)cc12 | . | 20.2 | 5.24* | -1.6 | . | -0.37 | -13.1 | -46.8
C=CCOC(=O)C(C#N)c1nc2ccccc2nc1N1CCN(c2ccccc2OCC)CC1 (centres undefined) | . | . | -0.651 | . | 3.1 | -0.0109 | . | .
Cc1onc(-c2ccccc2Cl)c1C(=O)Nc1ccc(-c2cn3cccnc3n2)cc1 | . | 4.0 | 4.42* | . | 1.23 | 0.416 | -7.27 | -9.8
O=C1CC(c2ccncc2)c2cc3c(cc2N1)OCO3 (centres undefined) | -7.1 | 10.3 | 2.45* | -1.4 | 1.47 | 0.0734 | -8.09 | ?
CCc1cc2c(NCCC(=O)O)ncnc2s1 | 8.3 | 14.3 | 11.4* | . | -0.18 | -0.163 | -8.61 | -44.6
O=C(c1cc2nc(-c3ccco3)cc(C(F)(F)F)n2n1)N1CCN(c2ccccn2)CC1 | 40.1 | 5.6 | 2.49* | 3.4 | 1.95 | -0.928 | ? | -48.8
Cc1nc(SCC(=O)N2CCC(C(N)=O)CC2)n[nH]1 | 8.5 | 11.3 | 3.93* | -2.5 | -0.769 | -0.179 | ? | -44.7
N#Cc1c(/N=C/c2ccco2)oc(-c2ccccc2)c1-c1ccccc1 | . | 9.8 | 1.18 | 3.9 | 0.753 | -0.0522 | . | .
Cc1cc(NC(=O)Cn2cnc3c2c(=O)n(C)c(=O)n3C)n(-c2ccccc2)n1 | . | 4.6 | -0.31 | -5.6 | 0.00195 | 1.09 | . | .
CC(C)(CNC(=O)c1cc2ccccc2o1)N1CCOCC1 | -5.6 | 0.3 | 1.4 | -1.6 | 1.2 | 0.989 | . | .
COc1ccc(CN2C(=O)c3ccccc3C2C(=O)NCc2cccnc2)c(OC)c1 (centres undefined) | . | 0.1 | 1.41 | -4.9 | -1.15 | -0.364 | . | .
Cc1cc(C(=O)Nc2sc3c(c2C#N)CCCCC3)cs1 | -20.9 | -89.9 | -0.347 | 3.0 | -3.45 | 0.418 | . | .
Cc1nc(SCC(=O)NCc2ccco2)c2c(C)c(C)sc2n1 | 12.9 | 15.3 | 10.9* | 0.7 | 1.91 | 0.11 | -10 | -42.9
c1ccc(-n2c(-c3ccncc3)nnc2-c2cccs2)cc1 | . | -1.5 | 9.24* | 1.9 | 0.00931 | 0.398 | ? | ?
OCCSc1ncnc2c1oc1ccccc12 | 26.8 | 6.1 | 0.241 | 2.3 | 2.46 | -0.4 | . | .
CN(C(=O)c1cnccn1)c1nnc(-c2cccnc2)s1 | . | 0.7 | -0.0343 | -6.6 | 0.458 | 0.917 | . | .
O=C(NCc1ccco1)c1cccc(S(=O)(=O)N2CCCCC2)c1 | 46.8 | 1.1 | 0.197 | 1.6 | . | -0.0138 | . | .
Cc1c(C(=O)N2CCN(c3ccccc3F)CC2)sc2ncn(CC(=O)N3CCOCC3)c(=O)c12 | . | 17.1 | 3.68* | 9.7 | 0.456 | -0.00887 | -14.6 | ?
Cc1c(C)c2c(C)nn(-c3ccccc3)c2[nH]c1=O | . | . | -1.46 | . | 0.428 | 0.00343 | . | .
CCOc1nc(NCCc2ccc(OC)c(OC)c2)nc(N2CCN(c3ccc(OC)cc3)CC2)n1 | -1.2 | . | . | . | . | . | . | .
Cc1cc(NC(=O)C2CCCN(S(=O)(=O)c3cnc[nH]3)C2)ccc1Br (centres undefined) | -18.9 | 0.5 | 0.8 | 1.0 | -0.889 | -0.503 | . | .
CCC(C)Sc1nc2c(c(=O)[nH]c(=O)n2C)n1Cc1ccccc1Cl (centres undefined) | . | 17.5 | 0.719 | 3.7 | . | -0.543 | . | .
N#Cc1ccccc1Cn1c(=O)n(CCC(=O)NCc2ccco2)c(=O)c2ccccc21 | . | 7.4 | -0.0256 | 4.0 | 0.504 | -1.07 | . | .
SMILES | mHtt clearance | HEK293 NFkB inh | M1 agonist | Jurkat tox 60K | D1 allo mod | M1 antagonist | M1 agonist conf | M4 agonist ctr
NS(=O)(=O)c1ccc(C(=O)O)cc1 | . | . | -1.25 | . | 0.0821 | 0.711 | . | .
CCCCC(=O)Nc1ccc(NC(=O)C2CC2)cn1 | . | 0.5 | 0.0103 | 0.6 | -0.379 | 0.533 | . | .
COc1ccc(N2C(=O)CC(NCc3cccc(F)c3)C2=O)cc1 (centres undefined) | . | 5.5 | 0.0551 | -3.1 | 1.63 | 0.195 | . | .
CN1C(=O)CSc2ccc(NC(=O)N3CCc4ccccc43)cc21 | -77.8 | -56.0 | 2.82* | 0.6 | -0.655 | -0.665 | -23.7 | -47.6
Cc1nn(CC(=O)N2CCOCC2)c(=O)c2ccccc12 | 51.3 | . | -0.00642 | . | . | 0.101 | . | .
COc1ccc(NCc2nnc(SCC#N)n2-c2ccccc2OC)cc1 | -8.8 | 5.0 | 0.476 | -1.5 | -0.0211 | 1.88 | . | .
CN1CCN(c2nc(-c3cccs3)cc(C(F)(F)F)n2)CC1 | . | 1.0 | 3.1* | . | . | -18* | ? | ?
O=C(NCCc1ccc(Cl)cc1)c1cnc2n(c1=O)CCS2 | . | -12.7 | -2.85* | -4.9 | . | -0.0983 | ? | -75.5
Cc1cc(=O)oc2ccc(OCC(=O)N(Cc3ccc(F)cc3)Cc3ccco3)cc12 | -41.5 | 4.4 | 6.36* | 5.2 | -0.937 | -2.41* | ? | -37.1
O=c1oc2ccccc2c2c1ncn2CCN1CCOCC1 | -24.2 | 4.7 | 0.981 | -4.5 | -0.846 | 0.0369 | . | .
CCn1nc(NC(=O)c2ccccn2)c2cc3cc(C)ccc3nc21 | . | -5.2 | -0.00622 | -5.5 | 0.901 | 1.03 | . | .
COc1ccc(-c2nc(N3CCCC3)nc3nn4c(C)cc(C)nc4c23)cc1 | . | 3.5 | 0.094 | 1.6 | -0.823 | 0.101 | . | .
Cc1cccc(N2CCN(C(=O)C3CCN(c4nnc(-n5cccc5)s4)CC3)CC2C)c1 (centres undefined) | . | 19.5 | 16* | 9.4 | . | -1.63 | ? | -48.2
CCOC(=O)C1CCN(c2nc3ccccc3nc2C(C#N)C(=O)OCCOC)CC1 (centres undefined) | . | . | 6.21* | . | 0.379 | -0.0269 | 0 | -9.62
CCOC(=O)N1CCN(c2ncnc3c2oc2nc(CC(C)C)c4c(c23)CCC4)CC1 | . | 9.7 | 0.524 | 1.6 | -0.413 | 2.02 | . | .
COc1cccc(-c2nn3c(-c4cccc(C)c4)nnc3s2)c1 | . | 9.6 | 23.9* | -0.6 | 1.34 | -0.145 | ? | -32.9
COCCn1cc(C(=O)N2CCC(C)CC2)c2c3ccccc3n(C)c2c1=O | -90.0 | 6.1 | 0.335 | 8.6 | 0.812 | -0.422 | . | .
O=C(Nc1cccc(-c2cnc3ccccc3n2)c1)c1ccco1 | -75.2 | -8.2 | 4.27* | -2.1 | -1.91 | -0.436 | ? | -44.4
CS(=O)(=O)N1CCc2cc(S(=O)(=O)Nc3ccc4c(c3)OCCO4)ccc21 | . | 25.7 | 1.82* | 27.7* | -1.23 | -1.09 | 8.92 | -23.3
Cc1occc1C(=O)NCc1ccccn1 | -32.7 | -5.8 | 2.22* | -1.1 | -0.309 | 0.192 | -2.78 | -35.7
C=C1c2cc(OC)ccc2NC(=O)N1CC | . | . | 8.22* | . | . | 0.0689 | 70.8* | 11.1
